Converted amounts (≈) assume the structure as drawn.
Columns and labels:
[1] = target: Trace amine-associated receptor 1 (Mus musculus) (UniProt Q923Y8); assay: Agonist activity at mouse TAAR1 receptor expressed in HEK293 cells after 30 mins relative to control; format: functional, cell-based
[2] = target: Trace amine-associated receptor 1 (Mus musculus, UniProt Q923Y8); assay: Agonist activity at mouse TAAR1 receptor expressed in HEK293 cells after 30 mins; format: functional, cell-based
[3] = target: Trace amine-associated receptor 1 (Rattus norvegicus) (UniProt Q923Y9); assay: Agonist activity at rat TAAR1 receptor expressed in HEK293 cells after 30 mins relative to control; format: functional, cell-based
Trace amine-associated receptor 1 (Rattus norvegicus), sequence (Q923Y9 whole entry): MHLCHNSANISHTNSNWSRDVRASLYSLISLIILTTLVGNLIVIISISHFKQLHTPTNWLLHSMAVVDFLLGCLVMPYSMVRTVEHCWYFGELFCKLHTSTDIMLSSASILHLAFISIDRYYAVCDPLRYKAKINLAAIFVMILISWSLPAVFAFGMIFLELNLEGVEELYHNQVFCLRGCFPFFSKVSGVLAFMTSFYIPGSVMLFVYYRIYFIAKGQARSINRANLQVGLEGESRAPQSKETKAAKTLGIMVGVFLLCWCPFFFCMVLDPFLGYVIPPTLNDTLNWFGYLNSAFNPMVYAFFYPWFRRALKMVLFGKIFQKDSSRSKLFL

[4] = target: Trace amine-associated receptor 1 (Rattus norvegicus, UniProt Q923Y9); assay: Agonist activity at rat TAAR1 receptor expressed in HEK293 cells after 30 mins; format: functional, cell-based
Trace amine-associated receptor 1 (Rattus norvegicus, UniProt Q923Y9), sequence (Q923Y9 whole entry): as above

[5] = target: T1, Trace amine-associated receptor 1 (Homo sapiens, UniProt Q96RJ0); assay: Displacement of (S)-4-(2,4-difluorophenyl-3-tritio) -4,5-dihydro-2-oxazolamine from human TAAR1 receptor expressed in HEK293 cells after 90 mins by beta counting analysis; format: cell-based
T1 sequence (Q96RJ0 whole entry): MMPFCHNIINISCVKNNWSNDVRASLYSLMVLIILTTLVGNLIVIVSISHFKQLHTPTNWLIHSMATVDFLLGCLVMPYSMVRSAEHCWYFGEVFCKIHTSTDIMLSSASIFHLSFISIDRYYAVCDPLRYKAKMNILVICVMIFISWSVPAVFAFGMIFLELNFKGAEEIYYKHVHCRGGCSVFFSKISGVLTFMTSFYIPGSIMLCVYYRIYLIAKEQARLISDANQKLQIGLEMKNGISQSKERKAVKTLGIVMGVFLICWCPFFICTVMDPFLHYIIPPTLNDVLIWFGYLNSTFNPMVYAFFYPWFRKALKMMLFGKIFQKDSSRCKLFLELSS

CHL = assay: Selectivity ratio of Ki for human adrenergic alpha2A receptor expressed in CHL cells to Ki for human TAAR1 receptor; format: cell-based
[6] = Half life in mouse at 10 mg/kg, po; format: ADME, organism-based; design: dose 10 mg/kg, route oral; conditions: in vivo
[7] = Ratio of drug level in brain to plasma in mouse at 5 mg/kg, iv; format: ADME, organism-based; design: dose 5 mg/kg, route intravenous; conditions: brain and plasma, read-out: BPR
Liver = assay: Intrinsic clearance in mouse liver microsomes assessed per mg protein; format: ADME, Microsome
[8] = Oral bioavailability in rat at 3.8 mg/kg; format: ADME, organism-based; conditions: in vivo
[9] = Cmax in rat at 3.8 mg/kg, po; format: ADME, organism-based; design: dose 3.8 mg/kg, route oral; conditions: in vivo
Liver microsomes [10] = assay: Intrinsic clearance in human liver microsomes assessed per mg protein; format: ADME, Microsome
[11] = Half life in rat at 3.8 mg/kg, po; format: ADME, organism-based; design: dose 3.8 mg/kg, route oral; conditions: in vivo
Liver microsomes [12] = assay: Intrinsic clearance in rat liver microsomes assessed per mg protein; format: ADME, Microsome
[13] = Clearance in mouse at 5 mg/kg, iv; format: ADME, organism-based; design: dose 5 mg/kg, route intravenous; conditions: in vivo
[14] = Lipophilicity, log D of the compound; format: physicochemical; conditions: octanol/water
In short: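 Distribution coefficient (logD) measured at pH 7.4.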

[15] = Thermodynamic solubility of the compound at pH 6.5; format: physicochemical; conditions: buffer, read-out: Therm_solubility
In short: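 Thermodynamic solubility determined using solid material, with the final pH being 6.5; value expressed in µg/ml.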

[16] = Volume of distribution at steady state in rat at 4.8 mg/kg, iv; format: ADME, organism-based; design: dose 4.8 mg/kg, route intravenous; conditions: in vivo, read-out: Vdss
[17] = Fraction unbound in mouse plasma; format: ADME, cell-free
[18] = Volume of distribution at steady state in mouse at 5 mg/kg, iv; format: ADME, organism-based; design: dose 5 mg/kg, route intravenous; conditions: in vivo, read-out: Vdss
[19] = Cmax in mouse at 10 mg/kg, po; format: ADME, organism-based; design: dose 10 mg/kg, route oral; conditions: in vivo
[20] = Oral bioavailability in mouse at 10 mg/kg; format: ADME, organism-based; conditions: in vivo
[21] = Ratio of drug level in brain to plasma in rat at 4.8 mg/kg, iv; format: ADME, organism-based; design: dose 4.8 mg/kg, route intravenous; conditions: brain and plasma, read-out: BPR
Rattus norvegicus = assay: Inhibition of cocaine-induced hyperlocomotion in po dosed Wistar rat assessed as reduction in locomotor activity after 30 mins; format: functional, organism-based
In short: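 Rats were pretreated orally with several doses of test compound. Hyperlocomotion was then induced with cocaine at 20 mg/kg i.p., and the reduction in locomotor activity was recorded.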

[22] = Permeability of the compound by PAMPA assay; format: ADME; conditions: read-out: permeability
[23] = Clearance in rat at 4.8 mg/kg, iv; format: ADME, organism-based; design: dose 4.8 mg/kg, route intravenous; conditions: in vivo
[24] = Dissociation constant, pKa of the compound; format: physicochemical
[25] = Fraction unbound in rat plasma; format: ADME, cell-free

Trace amine-associated receptor 1 (Mus musculus, UniProt Q923Y8), sequence (Q923Y8 whole entry): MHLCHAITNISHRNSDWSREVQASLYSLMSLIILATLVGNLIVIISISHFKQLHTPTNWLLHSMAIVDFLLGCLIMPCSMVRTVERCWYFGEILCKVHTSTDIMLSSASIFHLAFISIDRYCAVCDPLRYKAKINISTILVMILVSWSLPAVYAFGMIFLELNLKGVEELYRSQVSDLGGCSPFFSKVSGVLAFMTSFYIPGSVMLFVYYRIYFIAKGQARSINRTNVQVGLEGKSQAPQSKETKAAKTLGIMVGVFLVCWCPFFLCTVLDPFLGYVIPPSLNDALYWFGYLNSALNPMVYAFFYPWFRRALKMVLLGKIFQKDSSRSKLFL
Trace amine-associated receptor 1 (Mus musculus), sequence (Q923Y8 whole entry): as above

CC(C)N(Cc1cnc[nH]1)c1ccccc1
Emax [1]: 45% | EC50 [2]: 28 nM | Emax [3]: 34% | EC50 [4]: 7.3 nM

COc1cccc(N(Cc2cnc[nH]2)C(C)C)c1
Emax [1]: 55% | EC50 [2]: 72 nM | Emax [3]: 25% | EC50 [4]: 61 nM

Clc1cccc(Cl)c1Cc1ncc[nH]1
Ki [5]: 1390 nM | Ratio Ki (CHL): 0.7

COc1cccc(N(Cc2cnc[nH]2)C(C)C)n1
Emax [1]: 35% | Emax [3]: 18% | EC50 [4]: 25 nM

c1ccc2c(c1)CCCN2Cc1cnc[nH]1
Ki [5]: 12 nM

c1ccc(NCc2ncc[nH]2)cc1
Ki [5]: 4250 nM | Ratio Ki (CHL): 0.2

CC(C)N(Cc1cnc[nH]1)c1cc(Cl)cc(Cl)c1
Ki [5]: 4 nM | Ratio Ki (CHL): 37

c1ccc(CC2=NCCN2)cc1 [TOLAZOLINE]
Ki [5]: 1640 nM | Ratio Ki (CHL): 0.06

FC(F)(F)c1cccc(C(F)(F)F)c1Cc1ncc[nH]1
Ki [5]: 13300 nM

CC(C)N(Cc1ncc[nH]1)c1cccc(Cl)c1
Emax [1]: 54% | EC50 [2]: 500 nM | Emax [3]: 60% | EC50 [4]: 400 nM

CN(Cc1ncc[nH]1)c1ccccc1
Ki [5]: 1270 nM | Ratio Ki (CHL): 0.2

c1ccc2c(c1)CCCN2Cc1c[nH]cn1
Ratio Ki (CHL): 4

CC(C)N(Cc1cnc[nH]1)c1cccc(Cl)c1
Emax [1]: 50% | EC50 [2]: 10 nM | Emax [3]: 22% | EC50 [4]: 27 nM

CC(C)N(Cc1cnc[nH]1)c1ccc(Cl)cc1
half-life [6]: 1.8 h | Kp [7]: 0.6 | CLint (Liver): 17.5 µL/min/mg | bioavailability [8]: 66% | Cmax [9]: 519 ng/mL | CLint (Liver microsomes [10]): 18 µL/min/mg | Emax [1]: 26% | half-life [11]: 1 h | CLint (Liver microsomes [12]): 70 µL/min/mg | clearance [13]: 24 mL/min/kg | logD [14]: 3.3 | solubility thermodynamic [15]: 97 µg/mL (≈ 388 µM) | Vd [16]: 4.1 L/kg | fraction unbound [17]: 0.08 | Emax [3]: 24% | Vd [18]: 2 L/kg | Cmax [19]: 1740 ng/mL | bioavailability [20]: 86% | Kp [21]: 6.6 | inhibition (Rattus norvegicus): Dose-dependent effect | Papp [22]: 2.7 ×10⁻⁶ cm/s | clearance [23]: 40 mL/min/kg | pKa [24]: 3.5 | fraction unbound [25]: 0.06 | EC50 [4]: 25 nM

From ChEMBL document CHEMBL2203234, “Optimisation of imidazole compounds as selective TAAR1 agonists: discovery of RO5073012” (Bioorg Med Chem Lett, 2012)
